Where two headings read alike, the source gives them in different places.
Columns and labels:
[1] = biological target: PI3Kγ enzyme (Homo sapiens, UniProt P48736); experiment: Adapta universal kinase assay, anti-PI3Kγ activity; type: biochemical
How it was run: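 Adapta ADP-detection TR-FRET immunoassay with test compound at 100 μM. The kinase reaction runs 60 min. It is then stopped by a detection solution of EDTA, europium-labelled anti-ADP antibody and Alexa Fluor 647-labelled ADP tracer. ADP formed displaces the tracer and lowers the TR-FRET signal. ADP formation is calculated from the emission ratio.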

[2] = test system: A549 cancer cell line; experiment: MTT assay; type: cell-based; settings: Homo sapiens, A549, 72 h
How it was run: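 A549 in DMEM and MCF-7 in RPMI, each with 10% heat-inactivated FBS, 1% penicillin/streptomycin and 2 mmol/L glutamine at 37 °C, 5% CO2. Seeded at 2000 (A549) or 10,000 (MCF-7) cells/well and attached 24 h. Then 72 h with test compound at varying concentrations. MTT (5 mg/mL stock) added for 4 h at 37 °C, formazan dissolved in DMSO, absorbance read at 450/540 nm. Triplicates in three separate experiments.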

[3] = test system: Staphylococcus aureus; experiment: Disc diffusion antimicrobial test; type: cell-based; settings: Staphylococcus aureus, 24 h, read-out: zone of inhibition (diameter of inhibition)
How it was run: (§1)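 Disc diffusion on nutrient agar, test compound at 100 μg/mL with DMSO as solvent. Plates incubated at 37 °C for 24 h after inoculation, then zone of inhibition measured and compared with standards. Controls were DMSO, amoxicillin, ciprofloxacin and tetracycline.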

[4] = test system: Escherichia coli; experiment: Disc diffusion antimicrobial test; type: cell-based; settings: Escherichia coli, 24 h, read-out: zone of inhibition (diameter of inhibition)
How it was run: as §1

[5] = test system: Fibro cell line; experiment: % inhibition on normal cell line; type: cell-based
[6] = test system: MDA-MB-231/ATCC; experiment: NCI 60-cell line screen; type: cell-based, human
[7] = test system: T-47D; experiment: NCI 60-cell line screen; type: cell-based, human
How it was run: (§2)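 Test compounds were submitted to the National Cancer Institute and run under NCI's standard 60-cell-line protocols. Read-outs were taken from percent-growth versus log-concentration curves.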

[8] = test system: HCC-2998; experiment: NCI 60-cell line screen; type: cell-based, human
[9] = test system: HCT-15; experiment: NCI 60-cell line screen; type: cell-based, human
[10] = test system: KM12; experiment: NCI 60-cell line screen; type: cell-based, human
[11] = test system: K-562; experiment: NCI 60-cell line screen; type: cell-based, human
[12] = test system: EKVX; experiment: NCI 60-cell line screen; type: cell-based, human
[13] = test system: NCI-H226; experiment: NCI 60-cell line screen; type: cell-based, human
[14] = test system: NCI-H322M; experiment: NCI 60-cell line screen; type: cell-based, human
[15] = test system: NCI-H460; experiment: NCI 60-cell line screen; type: cell-based, human
[16] = test system: NCI-H522; experiment: NCI 60-cell line screen; type: cell-based, human
[17] = test system: OVCAR-3; experiment: NCI 60-cell line screen; type: cell-based, human
[18] = test system: OVCAR-8; experiment: NCI 60-cell line screen; type: cell-based, human
How it was run: as §2

[19] = test system: SK-OV-3; experiment: NCI 60-cell line screen; type: cell-based, human
How it was run: as §2

[20] = test system: 786-0; experiment: NCI 60-cell line screen; type: cell-based, human
[21] = test system: A498; experiment: NCI 60-cell line screen; type: cell-based, human
[22] = test system: CAKI-1; experiment: NCI 60-cell line screen; type: cell-based, human
[23] = test system: SN12C; experiment: NCI 60-cell line screen; type: cell-based, human
How it was run: as §2

Sequence of PI3Kγ enzyme (P48736 whole entry): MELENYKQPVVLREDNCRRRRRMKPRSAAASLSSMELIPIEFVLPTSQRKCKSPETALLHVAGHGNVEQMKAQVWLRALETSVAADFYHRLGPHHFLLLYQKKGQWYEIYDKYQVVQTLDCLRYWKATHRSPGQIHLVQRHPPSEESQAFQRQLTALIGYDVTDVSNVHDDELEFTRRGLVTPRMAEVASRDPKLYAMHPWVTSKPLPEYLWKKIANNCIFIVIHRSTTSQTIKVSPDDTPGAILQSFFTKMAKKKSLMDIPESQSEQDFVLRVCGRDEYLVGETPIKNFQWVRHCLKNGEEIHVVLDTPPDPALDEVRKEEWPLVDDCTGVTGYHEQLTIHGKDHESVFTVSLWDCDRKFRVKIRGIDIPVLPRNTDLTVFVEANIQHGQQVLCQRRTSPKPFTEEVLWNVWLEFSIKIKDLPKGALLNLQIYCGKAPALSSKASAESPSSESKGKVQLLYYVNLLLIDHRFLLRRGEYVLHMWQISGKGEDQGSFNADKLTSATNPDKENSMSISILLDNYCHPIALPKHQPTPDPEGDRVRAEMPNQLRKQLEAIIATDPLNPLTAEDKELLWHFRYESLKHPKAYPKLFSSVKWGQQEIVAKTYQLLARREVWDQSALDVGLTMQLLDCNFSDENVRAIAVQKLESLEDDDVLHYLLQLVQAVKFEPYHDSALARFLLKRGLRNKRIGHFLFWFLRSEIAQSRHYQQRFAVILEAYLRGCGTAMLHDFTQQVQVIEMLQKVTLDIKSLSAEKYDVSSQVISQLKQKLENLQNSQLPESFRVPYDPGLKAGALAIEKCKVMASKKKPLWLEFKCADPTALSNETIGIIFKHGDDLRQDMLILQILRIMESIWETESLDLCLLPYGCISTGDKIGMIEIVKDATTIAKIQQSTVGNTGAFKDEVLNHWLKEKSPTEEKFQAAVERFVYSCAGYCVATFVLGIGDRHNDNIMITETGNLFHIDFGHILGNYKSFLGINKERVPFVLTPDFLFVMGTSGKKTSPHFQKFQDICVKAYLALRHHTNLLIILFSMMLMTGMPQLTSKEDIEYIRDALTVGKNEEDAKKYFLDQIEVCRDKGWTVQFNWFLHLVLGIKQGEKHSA

O=C(CNc1ccc([N+](=O)[O-])cc1)Nc1nc2ccccc2s1 [OMS5, N-(1,3-benzothiazol-2-yl)-2-(4-nitroanilino)acetamide]
inhibition at 100 µM ([1]; read-out: % of inhibition (mean) against PI3Kγ enzyme): 0%
inhibition at 100 µM ([1]; read-out: % of inhibition against PI3Kγ enzyme, point 1): 0%
inhibition at 100 µM ([1]; read-out: % of inhibition against PI3Kγ enzyme, point 2): 0%
IC50 [2]: 61000 nM
inhibition at 100 µM ([2]; read-out: experimental % of inhibition on A549 cancer cell line): 64.2%
zone of inhibition at 100 µg/mL [3]: 0 mm
zone of inhibition at 100 µg/mL [4]: 0 mm
inhibition at 10 µM ([5]; read-out: %inhibition at 10 μM): 57.9%
inhibition at 100 µM ([5]; read-out: %inhibition at 100 μM): 67.1%
GI50 ([6]; Homo sapiens, MDA-MB-231): 1000 nM
IC50 ([6]; Homo sapiens, MDA-MB-231): 2300 nM
CC50 ([6]; Homo sapiens, MDA-MB-231, read-out: LC50): 8300 nM
TGI ([6]; MDA-MB-231/ATCC, breast cancer): 2900 nM
GI50 ([7]; Homo sapiens, T47D): 1000 nM
IC50 ([7]; Homo sapiens, T47D): 4600 nM
CC50 ([7]; Homo sapiens, T47D, read-out: LC50): 74100 nM
TGI ([7]; T-47D, breast cancer): 4600 nM
TGI ([8]; HCC-2998, colon cancer): 2200 nM
GI50 ([8]; Homo sapiens, HCC 2998): 900 nM
IC50 ([8]; Homo sapiens, HCC 2998): 1600 nM
CC50 ([8]; Homo sapiens, HCC 2998, read-out: LC50): 5300 nM
TGI ([9]; HCT-15, colon cancer): 3700 nM
GI50 ([9]; Homo sapiens, HCT-15): 500 nM
IC50 ([9]; Homo sapiens, HCT-15): 700 nM
CC50 ([9]; Homo sapiens, HCT-15, read-out: LC50): 28800 nM
GI50 ([10]; Homo sapiens, KM12): 1200 nM
IC50 ([10]; Homo sapiens, KM12): 2500 nM
CC50 ([10]; Homo sapiens, KM12, read-out: LC50): 52500 nM
TGI ([10]; KM12, colon cancer): 12000 nM
GI50 ([11]; Homo sapiens, K562): 500 nM
IC50 ([11]; Homo sapiens, K562): 600 nM
CC50 ([11]; Homo sapiens, K562, read-out: LC50): > 100000 nM
TGI ([11]; K-562, leukemia): 100000 nM
GI50 ([12]; Homo sapiens): 1100 nM
IC50 ([12]; Homo sapiens): 2500 nM
CC50 ([12]; Homo sapiens, read-out: LC50): 26900 nM
TGI ([12]; non-small cell lung cancer): 4200 nM
GI50 ([13]; Homo sapiens, NCI-H226): 600 nM
IC50 ([13]; Homo sapiens, NCI-H226): 3000 nM
CC50 ([13]; Homo sapiens, NCI-H226, read-out: LC50): > 100000 nM
TGI ([13]; NCI-H226, non-small cell lung cancer): 4900 nM
GI50 ([14]; Homo sapiens): 1100 nM
IC50 ([14]; Homo sapiens): 2500 nM
CC50 ([14]; Homo sapiens, read-out: LC50): 28800 nM
TGI ([14]; non-small cell lung cancer): 4100 nM
GI50 ([15]; Homo sapiens, NCI-H460): 400 nM
IC50 ([15]; Homo sapiens, NCI-H460): 500 nM
CC50 ([15]; Homo sapiens, NCI-H460, read-out: LC50): 39800 nM
TGI ([15]; NCI-H460, non-small cell lung cancer): 3300 nM
GI50 ([16]; Homo sapiens, NCI-H522): 700 nM
IC50 ([16]; Homo sapiens, NCI-H522): 2100 nM
CC50 ([16]; Homo sapiens, NCI-H522, read-out: LC50): 6300 nM
TGI ([16]; NCI-H522, non-small cell lung cancer): 2300 nM
GI50 ([17]; Homo sapiens, OVCAR-3): 1900 nM
IC50 ([17]; Homo sapiens, OVCAR-3): 4000 nM
CC50 ([17]; Homo sapiens, OVCAR-3, read-out: LC50): > 100000 nM
TGI ([17]; OVCAR-3, ovarian cancer): 9100 nM
GI50 ([18]; Homo sapiens, OVCAR-8): 600 nM
IC50 ([18]; Homo sapiens, OVCAR-8): 900 nM
CC50 ([18]; Homo sapiens, OVCAR-8, read-out: LC50): > 100000 nM
TGI ([18]; OVCAR-8, ovarian cancer): 22000 nM
GI50 ([19]; Homo sapiens, SK-OV-3): 1300 nM
IC50 ([19]; Homo sapiens, SK-OV-3): 5200 nM
CC50 ([19]; Homo sapiens, SK-OV-3, read-out: LC50): > 100000 nM
TGI ([19]; SK-OV-3, ovarian cancer): 6800 nM
TGI ([20]; 786-0, renal cancer): 12000 nM
GI50 ([20]; Homo sapiens, 786-0): 500 nM
IC50 ([20]; Homo sapiens, 786-0): 900 nM
CC50 ([20]; Homo sapiens, 786-0, read-out: LC50): 43700 nM
TGI ([21]; A498, renal cancer): 6500 nM
GI50 ([21]; Homo sapiens, A498): 1400 nM
IC50 ([21]; Homo sapiens, A498): 7200 nM
CC50 ([21]; Homo sapiens, A498, read-out: LC50): 28800 nM
TGI ([22]; CAKI-1, renal cancer): 9500 nM
GI50 ([22]; Homo sapiens, CAKI-1): 400 nM
IC50 ([22]; Homo sapiens, CAKI-1): 900 nM
CC50 ([22]; Homo sapiens, CAKI-1, read-out: LC50): 32400 nM
GI50 ([23]; Homo sapiens): 600 nM
IC50 ([23]; Homo sapiens): 1500 nM
CC50 ([23]; Homo sapiens, read-out: LC50): 57500 nM
TGI ([23]; renal cancer): 4900 nM

From PMC10975593 (ACS Omega, 2024)
